MrgX1 PAM: positive allosteric modulators of MrgX1, primary screen, HEK293 cells, Fluo-4 calcium flux | AID 588675, 2011 | FDSS; active compounds read high | hit rate 0.63% among 310,000 | Mas-related G-protein coupled receptor member X1 (Homo sapiens), Q96LB2 | B-score at 10 µM;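 active = plate-corrected calcium response at least 3 library SD above typical, normal starting fluorescence, not activating the receptor alone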;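 also: compound read alongside a low EC10 to EC30 dose of BAM8-22 agonist; peak minus trough fluorescence over baseline measured at the second addition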
Target sequence (Q96LB2 whole entry, looked up): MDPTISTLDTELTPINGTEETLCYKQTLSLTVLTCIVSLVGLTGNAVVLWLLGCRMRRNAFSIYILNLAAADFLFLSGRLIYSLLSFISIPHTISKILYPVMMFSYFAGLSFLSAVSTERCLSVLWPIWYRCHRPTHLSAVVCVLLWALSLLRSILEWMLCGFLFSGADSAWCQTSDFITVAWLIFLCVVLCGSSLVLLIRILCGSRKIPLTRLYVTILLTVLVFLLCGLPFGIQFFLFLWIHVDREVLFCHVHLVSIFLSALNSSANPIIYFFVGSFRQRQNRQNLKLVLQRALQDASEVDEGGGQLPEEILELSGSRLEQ
RGS4 block: RGS4 inhibitors, primary screen, cell-based, HEK293 M3R inducible RGS4, calcium flux; Regulator of G-protein signaling 4 (Homo sapiens), P49798; Fluo-4 calcium flux; active compounds read high; triggered by carbachol at its EC20; hit rate 0.45% among 310,000; B-score at 10 µM;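 active = B-score, a plate-corrected calcium signal, over three deviations above library mean, with baseline fluorescence within five deviations of library mean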;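 also: RGS4 expression induced by doxycycline in cells with stable M3 receptor; B-score is computed from the integrated fluorescence ratio over baseline after carbachol; higher B-score means a larger calcium signal and so more RGS4 inhibition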
Target sequence (P49798 whole entry, looked up): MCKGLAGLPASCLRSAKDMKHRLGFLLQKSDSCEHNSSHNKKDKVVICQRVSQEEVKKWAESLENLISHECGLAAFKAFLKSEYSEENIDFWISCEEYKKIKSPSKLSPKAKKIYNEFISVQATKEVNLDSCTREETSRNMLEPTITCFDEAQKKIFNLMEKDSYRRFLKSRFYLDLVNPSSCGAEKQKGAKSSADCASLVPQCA
RGS4 act: RGS4 potentiators or activators, primary screen, cell-based, HEK293 M3R inducible RGS4, calcium flux. carbachol calcium flux Fluo4; active compounds read low. hit rate 0.92% among 310,000. B-score at 10 µM;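 active = B-score of the integrated calcium signal more than 4 SD below the library mean, with starting fluorescence not abnormally high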;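 also: negative B-score means reduced calcium response which marks RGS4 activation or potentiation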
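System: HEK293 FlpIn-TREx cells, stable M3R, doxycycline-inducible RGS4. Timing: overnight RGS4 induction, 30 min dye load 37 °C, 20 min compound RT. Also added: carbachol, ECmax concentration. Measured by: Fluo4 fluorescence kinetic imaging of calcium. Evaluation: integrated calcium ratio converted to B score.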
MrgX1 ag: agonists of human MrgX1 receptor, primary screen, HEK293 cells, Fluo-4 calcium flux; Mas-related G-protein coupled receptor member X1 (Homo sapiens), Q96LB2; B-score at 10 µM; AID 588627, 2011; hit rate 0.44% among 310,000; Fluo-4 calcium fluorescence, agonist mode; active compounds read high;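 active = calcium response B-score plate-corrected fluorescence ratio at least 3 library SD, with starting fluorescence B-score inside 5 SD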
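System – MrgX1-expressing HEK293 cells · Incubation – cells plated overnight, dye loaded 0.5 h 37 °C, 0.5 h room temperature · Technique – kinetic Fluo-4 NW fluorescence of intracellular calcium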
MrgX1 antagonist: antagonists of human MrgX1 receptor, primary screen, HEK293 cells, Fluo-4 calcium flux | BAM8-22 antagonism; active compounds read low | AID 588676, 2011 | hit rate 1.3% among 310,000 | B-score at 10 µM | Mas-related G-protein coupled receptor member X1 (Homo sapiens), Q96LB2;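 active = calcium-response B-score plate-corrected more than 3 library SD below zero, starting fluorescence within 5 deviations, no agonist response on first addition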;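 also: peak minus trough fluorescence over baseline after final BAM8-22 challenge near maximal dose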
MrgX1 PAM conf: MrgX1 positive allosteric modulators, duplicate retest, confirmation, HEK293 cells, Fluo-4 calcium flux; shares compounds with MrgX1 PAM; Fluo-4 calcium fluorescence, FDSS; activation (ratio percentage), % at 10 µM; hit rate 13% among 1,200; AID 602413, 2012;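 active = ratio at least 3 SD above the weak peptide control, stable starting fluorescence, no direct agonism earlier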;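 also: compound followed by low BAM8-22 agonist challenge near EC20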
HEK293 Ca flux: nonspecific calcium signal in parental HEK293, confirmation, counter-screen for MrgX1 antagonist project, parental HEK293 cells, Fluo-4 calcium flux; shares compounds with MrgX1 antagonist; Fluo-4 calcium fluorescence, FDSS; fluorescence ratio F(max-min)/F0 at 10 µM; hit rate 2% among 4,000;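 active = duplicate-averaged calcium fluorescence ratio at least three times the standard deviation of buffer wells, a nonspecific response in parental cells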
HEK293 Ca counter: calcium response in parental HEK293 cells, primary screen, counter-screen for MrgX1 allosteric activator project, cell-based, Fluo-4 calcium flux, duplicate; Fluo-4 fluorescence ratio; active compounds read high; fluorescence ratio F(max-min)/F0 at 10 µM; hit rate 0.4% among 4,000; shares compounds with MrgX1 antagonist;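 active = calcium fluorescence ratio, averaged over duplicates, at least 3 SD of the buffer-well ratio, meaning a nonspecific response in receptor-free cells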;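 also: untransfected parental HEK293 lacking MrgX1 used as counterscreen for MrgX1 allosteric activators; fluorescence change taken during the second addition on a kinetic imager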
HEK293 Ca cntr2: calcium response in parental HEK293 cells, primary screen, counter-screen for MrgX1 agonist project, cell-based, Fluo-4 calcium flux, duplicate, agonist mode; hit rate 8.7% among 4,000; fluorescence ratio F(max-min)/F0 at 10 µM; AID 624115, 2012; shares compounds with MrgX1 antagonist; Fluo-4 calcium fluorescence (FDSS); active compounds read high;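 active = calcium fluorescence ratio at least three times the spread of buffer wells, meaning a non-specific response in parental cells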
Numbers without * were called inactive; i = inactive; nt = not tested or not shown. Only some compounds are listed: those with a hit (about 3.5% of all), similar ones and a draw of the others.

SMILES	MrgX1 PAM	RGS4 block	RGS4 act	MrgX1 ag	MrgX1 antagonist	MrgX1 PAM conf	HEK293 Ca flux	HEK293 Ca counter	HEK293 Ca cntr2
CCN(CC)S(=O)(=O)c1ccc2c(c1)nc(SCC(=O)N(C)C1CCS(=O)(=O)C1)n2CC (stereo not given)	i	i	i	i	i	nt	nt	nt	nt
CNS(=O)(=O)c1cc(Nc2ncnc3sccc23)ccc1C	i	i	i	i	i	nt	nt	nt	nt
O=C(N/N=C/c1cn(-c2ccccc2)nc1-c1cccnc1)c1ccc(F)cc1	i	i	i	i	i	nt	nt	nt	nt
O=C(CSc1nc(-c2ccccc2)cs1)NCCN1C(=O)CSC1=O	10.4*	i	i	i	i	i	i	i	i
O=C(NCc1ccncc1)C(=O)N/N=C/c1cccnc1	i	i	i	i	i	nt	nt	nt	nt
COc1ccc(N(C)S(=O)(=O)c2ccc3c(c2)NC(=O)CO3)c(OC)c1	7.01*	i	i	i	i	i	i	i	i
COc1ccccc1-n1c(C)cc(/C=C2/C(=N)N3C(=NC2=O)SN=C3S(C)(=O)=O)c1C	20.8*	i	i	i	i	i	i	i	i
Cc1ccc(S(=O)(=O)N(CC(=O)Nc2ccc(C)cc2C)C(=O)N2CCN(C)CC2)cc1	i	i	i	i	i	nt	nt	nt	nt
Cc1cc(/C=C2\Cc3ccccc3C2=O)c(C)n1-c1ccccc1	25.5*	i	i	i	i	i	i	i	i
CCOC(=O)c1c(-c2cccs2)csc1NC(=O)C(C)(C)C	12.1*	i	i	i	i	i	i	i	i
Cc1ccc(Cn2ccnc2C(=O)Nc2ccccc2)cc1	9.72*	i	i	i	i	i	i	i	i
CC(=O)NC(Cc1ccc(F)cc1)C(=O)NC1CCN(C(=O)Nc2ccc(F)cc2)CC1 (stereo not given)	59.5*	i	i	i	i	i	i	i	i
CS(=O)(=O)c1ccccc1-c1nnc(NC(=O)c2cccc(N3C(=O)CCC3=O)c2)o1	i	i	i	i	i	nt	nt	nt	nt
O=C(Nc1ccccc1C(=O)O)c1cccc(NC(=O)c2ccc(Br)o2)c1	17.1*	i	i	i	i	i	i	i	i
Cc1cccc(OCc2nnc(SCC(=O)Nc3ccc(N4CCOCC4)cc3)o2)c1	i	i	i	i	i	nt	nt	nt	nt
Cc1ccccc1C(=O)Nc1cccc(NC(=S)NC(=O)c2cccs2)c1	i	i	i	i	i	nt	nt	nt	nt
Cc1ccc(S(=O)(=O)N(C)C)cc1NC(=S)N1CCc2ccccc21	11.4*	i	i	i	i	i	i	i	i
COc1ccc(-c2cc(C(F)(F)F)nc(SCC(=O)Nc3ccc4c(c3)OCO4)n2)cc1	9.17*	i	i	i	i	i	i	i	i
N#CC1=C(N)N2C(=C(C#N)C13CCCCC3)SC1CCCCC12O (stereo not given)	i	i	i	i	i	nt	nt	nt	nt
c1ccc2cc(OCCOCCOc3ccc4ccccc4c3)ccc2c1	12.7*	i	i	i	i	i	i	i	i
CC(=O)Nc1sc(N/N=C/c2ccc(C)cc2)nc1-c1ccc(C)cc1	i	i	i	i	i	nt	nt	nt	nt
c1ccc(C2=NNC(c3ccccn3)=NN2)nc1	i	i	i	i	i	nt	nt	nt	nt
Cc1ccc2nsnc2c1S(=O)(=O)N1CCOCC1	i	i	i	i	i	nt	nt	nt	nt
O=C(CCc1nnc(Cc2c[nH]c3ccccc23)o1)NC1CCCC1	16.2*	i	i	i	i	i	i	i	i
Nc1ccc(Cl)cc1C(=O)OCC(=O)NC1CCS(=O)(=O)C1 (stereo not given)	15.9*	i	i	i	i	i	i	i	i
SMILES	MrgX1 PAM	RGS4 block	RGS4 act	MrgX1 ag	MrgX1 antagonist	MrgX1 PAM conf	HEK293 Ca flux	HEK293 Ca counter	HEK293 Ca cntr2
Cc1cc(-c2ccccc2)c2ccc(NC(=O)C(C)(C)C)nc2n1	i	i	i	i	i	nt	nt	nt	nt
CC(C)(C)Nc1ncnc2c1cnn2-c1ccccc1	7.72*	i	i	i	i	i	i	i	i
CCc1nc(NC(C)(C)C)c2cnn(-c3ccccc3)c2n1	i	i	i	i	i	nt	nt	nt	nt
O=C(COC(=O)c1cc(Br)ccc1Cl)NC1CCCC1	7.99*	i	i	i	i	i	i	i	i
CCOC(=O)CNC(=O)CSc1nc(-c2ccc(OC)cc2)ns1	11.9*	i	i	i	i	i	i	i	i
Cc1ccc(OCC(=O)N2CCN(c3nnc(-c4ccc(C)cc4)c4ccccc34)CC2)cc1	i	i	i	i	i	nt	nt	nt	nt
CC1(C)CC2CC(C)(CN2Cc2c(O)ccc3ccccc23)C1 (stereo not given)	7.45*	i	i	i	i	i	i	i	52.5*
CC1CC(C)CN(C(=O)c2cc(-c3ccncc3)nc3ccccc23)C1 (stereo not given)	i	i	i	i	i	nt	nt	nt	nt
CCOC(=O)c1nn(-c2ccc(F)cc2)cc1O	8.43*	i	i	i	i	i	i	i	i
CCS(=O)(=O)N1CCN(c2ccc(S(=O)(=O)N3CCOCC3)cc2)CC1	i	i	i	i	i	nt	nt	nt	nt
Cc1sc(NC(=O)c2cccnc2)nc1-c1ccccc1	10.6*	i	i	i	i	i	i	i	i

Bioassay records deposited in PubChem by Johns Hopkins Ion Channel Center.
